This is a sample that favours compounds with a hit; in the whole collection about 0.73% have one here.
Cardiac RTF inh: cardiac RTF calcium desensitization. actives 0.12% (n = 340,000). inhibition, % at 7.15 µM. AID 493244. P19429+P45379. IANBD-labeled cardiac RTF, Ca2+ fluorescence;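 active means inhibition above the mean inhibition of all tested compounds plus 3 SD, cut at about 17% in these data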;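 further: assay run at fixed EC70 calcium of 1.6 mM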
C-LANA FP: inhibitors of KSHV LANA C-terminal domain DNA binding. MBP-C-LANA/FAM-LBS DNA binding, fluorescence polarization. inhibition, % at 9 µM. actives 0.078% (n = 340,000). AID 504423;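 active means highest replicate inhibition at or above 60% at 9 µM, even if other replicates fall short; inactive means all replicates below 60% inhibition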;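 further: 0% = neutral control wells and 100% = 4 µM acridine orange control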
DDE Tn6 FP inh: DD(E)-Tn6 binding inhibition, primary FP screen; Fibrin DD(E) TRITC-Tn6 fluorescence polarization displacement; inhibition, % at 8.3 µM; actives 0.21% (n = 370,000); AID 720509;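 active means inhibition above a per-campaign cutoff: mean of compounds within control limits plus 3 SD, cut at about 15% in these data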;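 further: 0% = median of all compound wells on the plate and 100% = blocking peptide control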
Keap1 Nrf2 FP: inhibitors of human Keap1-Nrf2 protein-protein interaction; Keap1 Kelch-Nrf2 peptide fluorescence polarization, 1536-well; inhibition, % at 9.4 µM; actives 0.15% (n = 340,000); AID 504523; in the data active means inhibition above about 12%;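 further: human Keap1 Kelch domain with fluorescein labeled Nrf2 9mer peptide probe; 0% = neutral control wells and 100% = peptide positive control; higher means more block of Keap1 binding to Nrf2 peptide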
Target sequence (Q14145 whole entry, looked up, the tested form may be a part): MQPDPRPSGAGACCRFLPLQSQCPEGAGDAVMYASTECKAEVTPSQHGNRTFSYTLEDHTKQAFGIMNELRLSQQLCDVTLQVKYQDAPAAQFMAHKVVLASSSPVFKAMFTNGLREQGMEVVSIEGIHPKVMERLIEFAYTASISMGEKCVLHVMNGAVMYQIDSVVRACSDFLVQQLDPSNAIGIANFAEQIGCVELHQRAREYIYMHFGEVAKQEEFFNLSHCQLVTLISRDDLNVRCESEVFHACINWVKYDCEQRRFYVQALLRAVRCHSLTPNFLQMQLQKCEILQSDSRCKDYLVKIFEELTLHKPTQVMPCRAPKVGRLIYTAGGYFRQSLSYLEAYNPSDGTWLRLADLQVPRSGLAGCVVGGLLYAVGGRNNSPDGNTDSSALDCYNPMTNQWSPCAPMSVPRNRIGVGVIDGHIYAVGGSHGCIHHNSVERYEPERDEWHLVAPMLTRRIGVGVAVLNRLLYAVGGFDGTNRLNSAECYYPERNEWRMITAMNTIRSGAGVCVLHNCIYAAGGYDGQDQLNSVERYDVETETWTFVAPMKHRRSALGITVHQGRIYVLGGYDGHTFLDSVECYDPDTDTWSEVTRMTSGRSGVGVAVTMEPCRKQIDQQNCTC
cardiac RTF act: increases calcium sensitivity of human cardiac regulated thin filaments | IANBD-labeled TnC RTF fluorescence at EC20 calcium; 0% EC20 calcium, 100% full calcium | activation, % at 7.2 µM | actives 0.24% (n = 340,000);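 active means activation above the mean over all tested compounds plus 3 SD, cut at about 30% in these data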;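 further: rise in fluorescence read as greater calcium sensitivity of cardiac thin filaments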
DDE Tn7 FP inh: disrupts Tn7 cyclic peptide binding to fibrin D-Dimer-E complex; actives 0.13% (n = 370,000); FP displacement of FITC-Tn7 peptide from fibrin DD(E); 0% = median of compound wells per plate; inhibition, % at 8.3 µM; AID 720508;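 active means inhibition above the mean of compounds falling within the control limits plus 3 SD of them, cut at about 14% in these data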;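 further: 0% = plate median of compound wells and 100% = 10 µM Aha-Tn7 peptide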
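Measure: % inhibition scaled between sample-field median and high-control FP; Test system: human fibrin DD(E); Quantity: 2 µM final DD(E) protein; Doses: one dose, 8.3 µM nominal; Schedule: compound with protein 10 min, then 3 h after probe, room temperature; Detection: fluorescence polarization; Medium: Tris buffer with calcium and detergent, pH 7.8.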
RTF inh confirm: confirmation of inhibitors of cardiac thin filament calcium sensitivity; shares compounds with Cardiac RTF inh; reconstituted cardiac thin filaments, calcium sensitivity fluorescence; inhibition, % at 7.15 µM; actives 8% (n = 360); AID 504635; in the data active means inhibition above about 18%
* marks the source's active call; other numbers are inactive results; nt = no result given.

SMILES	Cardiac RTF inh	C-LANA FP	DDE Tn6 FP inh	Keap1 Nrf2 FP	cardiac RTF act	DDE Tn7 FP inh	RTF inh confirm
O=C1N=C(N2CCOCC2)S/C1=C/c1ccc(-c2ccc(F)cc2)o1	-14	-1	8	-1	6	0	nt
C[C@H]1C2CC(OC(=O)Nc3ccc(F)cc3)C(C2)[C@H]2CCCCN21 (some centres undefined)	nt	nt	-1	nt	nt	10	nt
CN(C)CC[C@@H](c1ccc(Cl)cc1)c1ccccn1	17*	-2	6	0	2	4	0
[O-][n+]1c(/C=C/c2ccccc2)ccc2ccccc21	-7	0	4	-2	-1	-1	nt
CSC(=NCc1ccc(F)cc1)NS(=O)(=O)c1cccs1	17*	-3	3	5	-1	-6	0
CN1CCCCC(NC(=O)c2cccc(C(F)(F)F)c2)C1=O (centres undefined)	nt	nt	3	nt	nt	11	nt
COc1ccc(-n2nnnc2C2(C)CCC(=O)N2Cc2ccccc2)cc1 (centres undefined)	nt	nt	4	nt	nt	1	nt
CCCCn1c(SC(C)C(N)=O)nc2cc(C(=O)OC)ccc2c1=O (centres undefined)	-21	0	2	-4	-3	-5	nt
Cc1ccccc1NS(=O)(=O)c1ccc(OCC(=O)N2CCCC2)cc1	-2	3	-1	-3	3	2	nt
C#CCn1c(S(=O)(=O)Cc2ccc(C)cc2)nc(-c2ccccc2)c1-c1ccccc1	3	0	-4	3	-4	3	nt
C[C@H]1[C@@H](OC(=O)N2CCOCC2)CC[C@@]23CCCN2C(=O)CCC[C@@H]13	nt	nt	3	nt	nt	0	nt
COc1ccccc1C(=O)NC(=O)COC(=O)CCOc1ccccc1C	28*	0	-2	0	-14	-2	-1
CCOc1ccc(Oc2c(Cl)cnn(Cc3cccc4ccccc34)c2=O)cc1	nt	nt	3	nt	nt	2	nt
CC(=O)C1C(c2ccc(C)cc2)c2c(noc2C)CC1(C)O (centres undefined)	1	0	-3	-9	2	1	nt
CCc1ccccc1NC(=O)C1(S(=O)(=O)c2ccc(C)cc2)CC1	17*	0	4	-1	-7	0	-1
Cc1cccc(NC(=O)CCN2CCCC(C)C2)c1 (centres undefined)	59*	1	0	2	7	1	-5
C=C1c2cccc(O)c2C(=O)C2C(=O)[C@]3(O)C(=O)C(C(N)=O)C(=O)[C@@H](N(C)C)[C@@H]3[C@@H](O)[C@H]12 (some centres undefined)	61*	126*	-10	12*	-28	-1	11
CC(=O)Nc1cc2nc3ccccc3oc-2cc1=O	nt	nt	5	nt	nt	2	nt
CCCCN(C)C(=O)CSc1nnc(-c2cc(OC)c(OC)c(OC)c2)o1	nt	nt	1	nt	nt	-4	nt
Nc1[nH]c(C(=O)c2ccccc2)c(-c2ccc3ccccc3c2)c1C(=O)NCCc1ccc(Cl)cc1	nt	nt	-4	nt	nt	3	nt
O=C(O)c1ccccc1N=Nc1ccc(O)cc1	18*	6	-6	3	1	-7	-6
CN(C)c1ccc(N=Nc2ccc(S(N)(=O)=O)cc2)cc1	-5	-2	6	3	1	-4	nt
CC1=CC(=C2C(=O)c3ccccc3C2=O)C=C(C)O1	13	2	-1	-2	-5	4	nt
COc1ccc(Cl)cc1NC(=O)C(C)N(C)Cc1ccc(C(F)(F)F)cc1 (centres undefined)	18*	1	0	-2	3	2	-1
CCOC(=O)[C@@H](NC(=O)/C=C/[C@H]1O[C@@H](n2ccc(=O)[nH]c2=O)[C@H](O)[C@@H]1O)C(C)C	nt	nt	-2	nt	nt	3	nt
SMILES	Cardiac RTF inh	C-LANA FP	DDE Tn6 FP inh	Keap1 Nrf2 FP	cardiac RTF act	DDE Tn7 FP inh	RTF inh confirm
Cc1ccc(C)c(OCCC(=O)NNC(=O)c2ccccc2)c1	17*	1	8	-3	-2	3	0
O=C(CSc1nc2ccccc2n1CCc1ccccc1)c1ccc(O)c(O)c1	18*	14	-2	-4	-17	-1	10
CNC(=O)Oc1ccc2c(c1)[C@]1(C)CCN(C)C1N2C (some centres undefined)	17*	0	-1	0	0	4	-3
COc1ccc(-c2nn(-c3ccccc3)cc2C(=O)NCCCn2ccnc2)cc1	26*	-1	5	1	-4	2	-8
COc1cc(C(=O)N2CCN(C(=O)C3CC3)CC2)cc(OC)c1OC	20*	0	-4	3	1	5	-4
Cc1ccc(C=Nn2c(-c3n[nH]c4c3CCC4)n[nH]c2=S)s1	nt	nt	-1	nt	nt	4	nt
COc1cccc(-n2c(C)c3c(OC)cccc(=O)c3c2C)c1	25*	-1	-7	0	1	1	-5
Cc1cc(C(=O)OC2CCOC2=O)c2ccccc2n1 (centres undefined)	19*	0	3	-4	6	-4	-4
COc1ccc2cc(/C=C3\SC(=S)NC3=O)c(N3CCOCC3)nc2c1	-5	2	-1	-7	-1	4	nt
CC(C)=C(C#N)c1nc2ccccc2s1	-11	2	3	-5	1	-5	nt
c1ccc(CN2CC[C@@H](Nc3nccn4ccnc34)C2)cc1	nt	nt	-2	nt	nt	-3	nt
O=[N+]([O-])c1cc(Cc2ccccc2)cc(C=Nc2ccc(N3CCOCC3)cc2)c1O	21*	0	nt	0	-13	nt	5
CCOC(=O)C1=C(C(=O)OCC)C2N(Cc3ccc(C#N)cc3)c3ccccc3[C@@]23C[C@@H](C(=O)OC)N(S(=O)(=O)c2cccs2)C3=N1 (some centres undefined)	nt	nt	-6	nt	nt	-1	nt
CCc1cc2c(CN(C)Cc3ccccc3F)cc(=O)oc2cc1O	18*	0	0	-1	-4	-6	-6
C=C[C@@]1(C)CC(=O)[C@]2(O)[C@@]3(C)[C@@H](O)CCC(C)(C)[C@@H]3[C@H](O)[C@H](OC(C)=O)[C@@]2(C)O1	19*	-3	0	-2	6	2	-5
CC(=O)Nc1cc(-c2cccc(NS(C)(=O)=O)c2)cn2c(-c3cccc(C(F)(F)F)c3)cnc12	nt	nt	-1	nt	nt	-5	nt
O=C(CNS(=O)(=O)c1cccs1)NCc1ccc(F)cc1	-11	0	4	4	1	-4	nt
O=C(NC1CCCC1)C(C1CC1)n1c(-c2ccccn2)nc2ccccc21 (centres undefined)	nt	nt	-4	nt	nt	-3	nt
O=C1CC(=O)N2N=C(c3ccc([N+](=O)[O-])cc3)SC2=N1	19*	2	5	-5	-1	0	-3
COc1ccccc1N(CC(=O)N/N=C/c1c(O)ccc2ccccc12)S(C)(=O)=O	26*	1	-10	1	-6	8	11
COc1ccc(NC(=O)CC23CC4CC(CC(C4)C2)C3)cn1	17*	0	6	-3	0	-3	2

Compound activity: PubChem BioAssay, several laboratories
